In ChEMBL document CHEMBL1139306, “Design and synthesis of pyrazole derivatives as potent and selective inhibitors of tissue-nonspecific alkaline phosphatase (TNAP)” (Bioorg Med Chem Lett, 2009) one finds IC50 and fold change (FC) data, which are given here for 25 molecules.

Some results are limits rather than exact numbers.

Glyceraldehyde-3-phosphate dehydrogenase, sequence (P04406 whole entry): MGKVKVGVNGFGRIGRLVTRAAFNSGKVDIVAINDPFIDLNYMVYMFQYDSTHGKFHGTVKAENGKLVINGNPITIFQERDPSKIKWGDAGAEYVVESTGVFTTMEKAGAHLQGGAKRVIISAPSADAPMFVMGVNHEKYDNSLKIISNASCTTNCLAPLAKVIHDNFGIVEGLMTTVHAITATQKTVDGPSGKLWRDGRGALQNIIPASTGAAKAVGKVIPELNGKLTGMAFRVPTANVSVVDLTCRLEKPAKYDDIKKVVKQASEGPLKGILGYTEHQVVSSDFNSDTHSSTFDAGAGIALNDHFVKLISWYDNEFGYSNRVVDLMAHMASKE

In one assay the target is T1, Alkaline phosphatase, tissue-nonspecific isozyme (Homo sapiens, UniProt P05186).
T1 sequence (P05186 whole entry): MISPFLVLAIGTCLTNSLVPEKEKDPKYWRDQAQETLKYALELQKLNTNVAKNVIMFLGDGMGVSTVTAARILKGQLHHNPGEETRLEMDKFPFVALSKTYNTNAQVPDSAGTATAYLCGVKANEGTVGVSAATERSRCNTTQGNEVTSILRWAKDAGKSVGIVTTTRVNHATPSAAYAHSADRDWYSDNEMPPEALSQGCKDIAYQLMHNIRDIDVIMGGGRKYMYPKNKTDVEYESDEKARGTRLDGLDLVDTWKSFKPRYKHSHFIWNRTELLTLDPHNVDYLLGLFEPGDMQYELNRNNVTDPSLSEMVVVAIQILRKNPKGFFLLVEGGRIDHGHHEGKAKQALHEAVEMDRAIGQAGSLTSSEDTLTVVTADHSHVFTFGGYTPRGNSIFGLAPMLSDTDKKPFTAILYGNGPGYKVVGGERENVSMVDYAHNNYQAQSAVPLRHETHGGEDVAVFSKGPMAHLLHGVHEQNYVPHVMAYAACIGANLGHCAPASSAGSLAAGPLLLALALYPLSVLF
Nature of the assay: Inhibition of TNSALP. Summed up: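 TNAP activity read on an EnVision plate reader in 100 mM diethanolamine-HCl, pH 9.8, with 1 mM MgCl₂, 20 μM ZnCl₂ and 50 μM CDP-star as substrate.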
`O=C(c1cc(-c2ccc(Cl)cc2Cl)n[nH]1)N1CCOCC1`: half-maximal inhibition (IC50) required 0.574 µM. This lies in the sub-micromolar range.

Molecule `NNC(=O)c1cc(-c2ccc(Cl)cc2Cl)n[nH]1` registered an IC50 of 0.044 µM. This IC50 lies about 13-fold lower than the previous one.

In the case of `CC(C)CCNC(=O)c1cc(-c2ccc(Cl)cc2Cl)n[nH]1`, the IC50 was 0.459 µM.

Take `O=C(c1cc(-c2ccc(Cl)cc2Cl)n[nH]1)N1CCCCCC1`: the half-maximal inhibitory concentration (IC50) turned out to be 1.45 µM.

In the case of `CC(C)NC(=O)c1cc(-c2cc(F)c(Cl)cc2Cl)n[nH]1`, the IC50 amounted to 4.85 µM.

For the molecule `CC(C)CNC(=O)c1cc(-c2ccc(Cl)cc2Cl)n[nH]1`, it took 0.082 µM to reach half-maximal inhibition (IC50).

`O=C(NCCO)c1cc(-c2cc(F)c(Cl)cc2Cl)n[nH]1` gave an IC50 of 0.1 µM.

`O=C(NCCO)c1cc(-c2ccc(Cl)cc2Cl)n[nH]1`: inhibition was half-maximal at 0.044 µM (IC50). Compared with the last molecule, the IC50 is about 2.3-fold lower.

`O=C(NCCCO)c1cc(-c2ccc(Cl)cc2Cl)n[nH]1` yielded a half-inhibitory concentration (IC50) of 0.031 µM.

`O=C(c1cc(-c2cc(F)c(Cl)cc2Cl)n[nH]1)N(CCO)CCO` registered a 50% inhibitory concentration (IC50) of 0.127 µM. Compared with the last molecule, the IC50 is about 4.1-fold higher.

In turn, `O=C(c1cc(-c2ccc(Cl)cc2Cl)n[nH]1)N(CCO)CCO` returned an IC50 of 0.047 µM.

For `CC(C)NC(=O)c1cc(-c2ccc(Cl)cc2Cl)n[nH]1`, the IC50 was 0.051 µM.

For the molecule `O=C(NCCO)c1cc(-c2ccc(F)cc2F)n[nH]1`, inhibition was half-maximal at 0.035 µM (IC50). The IC50 values of the last two molecules are within 1.5-fold of each other.

Molecule `CN(C)C(=O)c1cc(-c2ccc(Cl)cc2Cl)n[nH]1` returned an IC50 of 0.119 µM. This IC50 lies about 3.4-fold higher than the previous one.

`O=C(NCCO)c1cc(-c2cc(F)c(F)cc2F)n[nH]1` yielded a 50% inhibitory concentration (IC50) of 0.134 µM.

The molecule `O=C(c1cc(-c2ccc(Cl)cc2Cl)n[nH]1)N1CCN(CCO)CC1` registered an IC50 of 0.375 µM.

The molecule `CCN(CC)C(=O)c1cc(-c2ccc(Cl)cc2Cl)n[nH]1` yielded an IC50 of 0.285 µM.

`O=C(NCCCO)c1cc(-c2cc(F)c(Cl)cc2Cl)n[nH]1` came in with an IC50 of 0.056 µM.

Consider `O=C(NCCCCO)c1cc(-c2ccc(Cl)cc2Cl)n[nH]1`, for which the IC50 is 0.035 µM.

In turn, `CN(C)C(=O)c1cc(-c2cc(F)c(Cl)cc2Cl)n[nH]1` returned an IC50 of 0.324 µM.

As to `CCN1CCN(C(=O)c2cc(-c3ccc(Cl)cc3Cl)n[nH]2)CC1`, the IC50 turned out to be 0.488 µM.

Take `CC(C)(C)NC(=O)c1cc(-c2ccc(Cl)cc2Cl)n[nH]1`: inhibition was half-maximal at 0.398 µM (IC50).

`COCCNC(=O)c1cc(-c2ccc(Cl)cc2Cl)n[nH]1` had an IC50 of 0.046 µM.

Molecule `CN1CCN(C(=O)c2cc(-c3ccc(Cl)cc3Cl)n[nH]2)CC1` came in with an IC50 of 0.828 µM.

Tested on in a further assay: not listed separately
Nature of the assay: Selectivity of TNSALP over PLAP.
Take `O=C(NCCO)c1cc(-c2ccc(Cl)c(Cl)c2Cl)n[nH]1`: the fold change (FC) is 2000.

Tested on in another assay: not listed separately
The assay can be described thus: Selectivity of TNSALP over GAPDH.
With `O=C(NCCO)c1cc(-c2ccc(Cl)c(Cl)c2Cl)n[nH]1`, the fold change (FC) was 2000.

The target of another assay is Alkaline phosphatase, placental type (Homo sapiens, UniProt P05187). Nature of the assay: Inhibition of PLAP.
Alkaline phosphatase, placental type, sequence (P05187 whole entry): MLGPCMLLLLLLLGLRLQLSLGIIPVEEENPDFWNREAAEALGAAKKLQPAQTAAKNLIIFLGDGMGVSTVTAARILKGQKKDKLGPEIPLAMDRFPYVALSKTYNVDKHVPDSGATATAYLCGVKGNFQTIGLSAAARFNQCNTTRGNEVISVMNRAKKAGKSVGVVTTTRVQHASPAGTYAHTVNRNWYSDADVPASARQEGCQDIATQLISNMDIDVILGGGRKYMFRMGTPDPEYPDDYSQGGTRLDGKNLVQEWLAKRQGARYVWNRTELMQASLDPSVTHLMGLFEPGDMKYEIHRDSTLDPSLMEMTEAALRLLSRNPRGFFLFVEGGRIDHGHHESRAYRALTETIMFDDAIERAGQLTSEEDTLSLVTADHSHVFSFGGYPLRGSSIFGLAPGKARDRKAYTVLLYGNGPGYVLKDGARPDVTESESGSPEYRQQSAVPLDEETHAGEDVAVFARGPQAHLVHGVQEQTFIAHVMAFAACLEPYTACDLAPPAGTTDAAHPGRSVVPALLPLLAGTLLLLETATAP
Consider `O=C(NCCO)c1cc(-c2ccc(Cl)c(Cl)c2Cl)n[nH]1`, for which the IC50 is above 10 µM.

The next assay has as its target Glyceraldehyde-3-phosphate dehydrogenase (Homo sapiens, UniProt P04406). Nature of the assay: Inhibition of GAPDH.
The molecule `O=C(NCCO)c1cc(-c2ccc(Cl)c(Cl)c2Cl)n[nH]1` had an IC50 above 10 µM.

Usually IC50 stands for the point on the concentration scale where inhibition reaches its midpoint. Read a high IC50 as lower potency.
